# This is a sample that favours compounds with a hit; in the whole collection about 2.6% have one here.
# Hsp70 activator: transcriptional activators of Hsp70; HeLa Hsp70 promoter luciferase reporter, luminescence; scaled: vehicle 0, proteasome-inhibitor control 100%; activation, % at 10 µM; actives 0.04% (n = 200,000); AID 1203;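 active = activation above the mean across all tested compounds plus 3 SD, cutoff set per campaign, cut at about 5.5% in these data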;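 also: 100% = MG132 at 30 µM as the positive control and 0% = DMSO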
# Rad51 HR inh: Rad51 (human) homologous recombination inhibition; Q06609; hRad51 DNA strand exchange, fluorescence dequenching; inhibition, % at 10 µM; actives 0.085% (n = 200,000); AID 1385;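 active = inhibition above 40% at the single screening dose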;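 also: 0% = DMSO control wells and 100% = blanks with heterologous ssDNA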
# Target sequence (Q06609 whole entry, looked up): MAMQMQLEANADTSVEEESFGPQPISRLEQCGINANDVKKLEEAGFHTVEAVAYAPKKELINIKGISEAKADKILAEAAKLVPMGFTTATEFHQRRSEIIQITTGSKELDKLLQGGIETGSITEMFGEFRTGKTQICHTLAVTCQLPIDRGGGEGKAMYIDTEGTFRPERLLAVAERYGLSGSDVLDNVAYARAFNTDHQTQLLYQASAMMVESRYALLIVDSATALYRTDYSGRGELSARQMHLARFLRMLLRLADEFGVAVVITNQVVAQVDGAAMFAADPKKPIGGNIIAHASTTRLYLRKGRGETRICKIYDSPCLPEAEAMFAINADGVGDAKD
#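 Test system: preformed human Rad51 ssDNA filaments; also added: Donor/quencher-labelled 47-bp dsDNA substrate; doses: 10 µM final, single point; times: 37 °C 15-min filament assembly, 30-min compound preincubation, 15-min exchange; detection: FRET fluorescence dequenching, excitation 485 nm, emission 520 nm; read-out basis: Fluorescence-based percent inhibition, control- and blank-normalised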
# Mdm2 ligase inh: inhibitors of human Mdm2 E3 ubiquitin ligase; cell-based MDM2 ubiquitination luciferase reporter, 2 h; 0 = plate control, 100 = twice control, blank-subtracted; signal enhancement, % at 5 µM; actives 0.11% (n = 210,000); AID 1230;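 active = signal enhancement of 30% or more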;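 also: luminescence tracks abundance of the self-degrading MDM2-luciferase fusion protein; higher signal means inhibition of MDM2 E3 ligase activity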
#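 System: stable MDM2–luciferase fusion reporter cells / Input: 2000 cells seeded into each well / Schedule: 4 h settle plus 2 h compound, 37 °C / Compound: single-point 5 µM / Buffer or medium: cells held in DMEM / Benchmarks: control and blank well means / Evaluation: percent signal gain over controls, blank-subtracted / Measured by: luciferase luminescence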
# HSF-1 act: increases HSF-1 driven luciferase reporter signal. NIH3T3-HGL HSF-1 luciferase reporter, MG132, 8 h; 100% = twice DMSO control signal. activation, % at 9 µM. actives 1.7% (n = 300,000). AID 504408;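 active = mean replicate activation of at least 50% with a set share of replicates each reaching 50%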;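 also: 0% = median of the neutral control wells and 100% = twice that signal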
# HSV augment: increases HSV replication in cells; HSV replication augmentation in cells, fold increase; maximum fold increase; actives 0.005% (n = 220,000); AID 1956; in the data active = maximum fold increase above about 1.5; tested in PC3 cells
# HSF1 inhib: HSF1 inhibition; NIH3T3-HGL HSE-luciferase, MG132-induced, luminescence 8 h; active compounds read low; activity change, negative = inhibition, % at 7.5 µM (by protocol); actives 0.77% (n = 300,000);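 active = more than half of replicate wells show activity change below -50%, luminescence cut by over half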;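 also: luciferase reports HSF-1 transcriptional activity via heat shock element; 0% = median of DMSO wells and -100% = zero luminescence signal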
# * hit, by the source's call; i = inactive; . = no result shown.
SMILES,Hsp70 activator,Rad51 HR inh,Mdm2 ligase inh,HSF-1 act,HSV augment,HSF1 inhib
COc1ccc(CN2CC[C@H]3C=CC[C@@H](C(=O)Nc4ccc(Cl)c(C(F)(F)F)c4)[C@H]3C2=O)cc1OC,.,-6,.,17,i,5
CCCOc1ccc(-c2cc(C(F)(F)F)c(C#N)c(SCC(=O)O)n2)cc1,0,.,-8,6,i,5
CS(=O)(=O)c1ncc(Cl)c(C(=O)Nc2ccc(N3CCOCC3)cc2)n1,0,.,-6,100*,.,46
COc1ccc(-c2noc(N3CCC(C(=O)NCCCN4CC(C)CC(C)C4)CC3)n2)cc1 (configuration not stated),.,.,.,-82,.,-77*
CCCCCCCCOC(=O)c1nc(Cl)c(Cl)c(N)c1Cl,0,3,-4,-4,i,-5
COC(Cn1cc(C)c(=O)[nH]c1=O)OC,0,4,42*,4,i,-4
NC(=O)c1ccsc1NC(=O)C1CCCCC1,0,-2,-2,-67,i,-57*
COc1cccc(-c2nnc(SCc3nc4ccccc4[nH]3)n2N)c1,0,.,-11,71*,.,60
COc1cccc(NC(=O)c2cc(-c3cccnc3)nc3c(Cl)cccc23)c1,0,45*,-10,-13,i,1
COc1ccc2nc(SC)c(C#N)cc2c1,1,6,-9,143*,i,96
O=S(=O)(/C=C/c1cccc(Br)c1)N1CCOCC1,.,.,.,6,.,-5
Nc1cccc(/C=C/C(=O)O)c1,.,-6,-65,-70,i,-58*
CCC(c1nnnn1CCc1ccccc1)N(Cc1ccco1)Cc1cc2cc(C)cc(C)c2[nH]c1=O (configuration not stated),0,-12,-16,58*,i,27
Cc1cc(C)nc(SC2=CS(=O)(=O)c3ccccc32)n1,0,-7,4,2,i,7
COc1n[nH]c(C(=O)NCc2ccccc2)c1[N+](=O)[O-],0,3,-10,.,i,.
Cc1ccc(CNCc2ccccc2Cl)cc1,0,-11,-8,22,i,6
COCCCn1c(-c2ccco2)nc2ccccc2c1=O,0,-3,-6,-74,i,-68*
CN(CCC#N)S(=O)(=O)c1cc2c3c(c1)CCN3C(=O)CC2,.,.,.,7,.,3
CN1CCc2c(sc(NC(=O)c3ccc([N+](=O)[O-])o3)c2C(N)=O)C1,.,.,.,-18,.,2
Cc1ccc(CNC(=O)c2ccc(OCC3CCCO3)cc2)cc1 (configuration not stated),0,-5,-8,-5,i,-10
O=C(NCc1cccnc1)c1cccn2c(=O)c3sccc3nc12,0,-1,5,29,i,-2
CCOC(=O)C1=C(N)OC(CCl)=C(C#N)C1c1ccsc1 (configuration not stated),0,-5,-14,-8,i,2
CN(CC(=O)Nc1ccc(F)c(F)c1F)C(=O)CCCSc1nc2ccccc2[nH]1,.,.,.,22,.,7
CC(=O)C1=C(C)NC(SCC(=O)c2ccccc2)=C(C#N)C1c1ccco1 (configuration not stated),0,-6,-19,77*,i,55
Cc1csc(NC(=O)Cc2c[nH]c3ccccc23)n1,0,4,-13,63*,i,33
SMILES,Hsp70 activator,Rad51 HR inh,Mdm2 ligase inh,HSF-1 act,HSV augment,HSF1 inhib
CC(=O)N/C(=N\c1nc(C)cc(C)n1)Nc1ccc2ccccc2c1,.,.,.,-56,.,-51*
COc1ccc(-c2cc(-c3cc(C)ccc3O)[nH]n2)cc1,0,-5,1,264*,i,252
CCN(CC)S(=O)(=O)c1ccc(OC)c(NC(=O)C(Cc2ccccc2)N2C(=O)c3ccccc3C2=O)c1 (configuration not stated),0,-7,-11,4,i,3
CN(C)S(=O)(=O)c1ccc(S(=O)(=O)NCc2cccs2)cc1,.,.,.,-9,.,-5
O=C1NC(=O)C2(CCc3ccccc32)N1 (configuration not stated),0,8,-2,-82,i,-77*
Cc1nc2c(=O)n(C)c(=O)n(C)c2nc1Cl,0,6,12,284*,i,241
COc1ccc(C=C2C(=O)c3ccccc3C2=O)cc1O,0,0,-10,0,i,1
